A word on the IC50: it is the point on the concentration scale where inhibition reaches its midpoint.

The assay addresses T1, Sodium/glucose cotransporter 2 (Homo sapiens, UniProt P31639).
T1 sequence (P31639 whole entry): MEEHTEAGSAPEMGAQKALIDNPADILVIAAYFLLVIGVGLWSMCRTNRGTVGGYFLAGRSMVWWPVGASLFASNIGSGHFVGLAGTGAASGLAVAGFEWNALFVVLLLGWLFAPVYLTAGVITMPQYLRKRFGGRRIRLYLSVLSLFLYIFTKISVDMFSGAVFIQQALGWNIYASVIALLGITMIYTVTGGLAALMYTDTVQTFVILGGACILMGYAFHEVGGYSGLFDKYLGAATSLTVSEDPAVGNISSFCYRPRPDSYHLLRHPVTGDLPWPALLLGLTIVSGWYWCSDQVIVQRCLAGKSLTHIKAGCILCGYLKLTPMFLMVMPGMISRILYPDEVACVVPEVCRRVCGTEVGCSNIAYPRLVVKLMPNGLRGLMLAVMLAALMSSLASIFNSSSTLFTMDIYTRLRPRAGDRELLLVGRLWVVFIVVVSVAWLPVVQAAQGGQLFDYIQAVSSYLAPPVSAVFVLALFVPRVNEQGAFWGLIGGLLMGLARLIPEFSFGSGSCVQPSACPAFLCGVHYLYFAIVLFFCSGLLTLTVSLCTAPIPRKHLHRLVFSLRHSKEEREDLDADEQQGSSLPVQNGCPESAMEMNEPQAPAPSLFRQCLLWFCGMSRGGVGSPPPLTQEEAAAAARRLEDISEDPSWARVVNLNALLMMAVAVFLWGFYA
The assay is described as follows: Inhibition of human SGLT2 expressed in CHO cells assessed as [14C]-alpha-methyl-D-glucopyranoside uptake after 2 hrs by liquid scintillation counter. It counts as cell-based. The gist of the method: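 hSGLT2 cDNA from adult kidney, stably transfected into CHO cells. They were pretreated 10 min at 37 °C in choline-chloride buffer (pH 7.4), then taken up 2 h at 37 °C in NaCl buffer with 1 mM unlabeled AMG plus ¹⁴C-AMG (8 uM) and inhibitor or DMSO. Two washes in buffer containing 10 mM AMG. IC₅₀ by nonlinear regression.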

In the case of `C=CCOCc1cc(Cl)c(Cc2ncc(-c3ccco3)s2)cc1[C@@H]1O[C@H](CO)[C@@H](O)[C@H](O)[C@H]1O`, the IC50 came to 0.0175 µM.
Under `COc1cc(Cl)c(Cc2ncc(-c3ccco3)s2)cc1[C@@H]1O[C@H](CO)[C@@H](O)[C@H](O)[C@H]1O` stands 0.00215 µM.
As for `COc1cc(Cl)c(Cc2ncc(-c3cccs3)s2)cc1[C@@H]1O[C@H](CO)[C@@H](O)[C@H](O)[C@H]1O`, the figure is 0.00159 µM; as for `CCOc1cc(Cl)c(Cc2ncc(-c3ccsc3)s2)cc1[C@@H]1O[C@H](CO)[C@@H](O)[C@H](O)[C@H]1O`, 0.00118 µM.
`CCCOc1cc(Cl)c(Cc2ncc(-c3ccco3)s2)cc1[C@@H]1O[C@H](CO)[C@@H](O)[C@H](O)[C@H]1O`: the IC50 is 0.0216 µM.
On to `C#CCOc1cc(Cl)c(Cc2ncc(-c3ccco3)s2)cc1[C@@H]1O[C@H](CO)[C@@H](O)[C@H](O)[C@H]1O`, for which the IC50 came to 0.00223 µM.
As for `C=CCCOc1cc(Cl)c(Cc2ncc(-c3ccco3)s2)cc1[C@@H]1O[C@H](CO)[C@@H](O)[C@H](O)[C@H]1O`, the figure is 0.0328 µM; as for `CN(C)CCOc1cc(Cl)c(Cc2ncc(-c3ccco3)s2)cc1[C@@H]1O[C@H](CO)[C@@H](O)[C@H](O)[C@H]1O`, 0.713 µM.
For `OCc1cc(Cl)c(Cc2ncc(-c3ccco3)s2)cc1[C@@H]1O[C@H](CO)[C@@H](O)[C@H](O)[C@H]1O`, the IC50 was determined as 0.00581 µM.
Take `OCc1cc(Cl)c(Cc2ncc(-c3ccoc3)s2)cc1[C@@H]1O[C@H](CO)[C@@H](O)[C@H](O)[C@H]1O`: the IC50 was 0.0205 µM.
Consider `OCc1cc(Cl)c(Cc2ncc(-c3cccs3)s2)cc1[C@@H]1O[C@H](CO)[C@@H](O)[C@H](O)[C@H]1O`, for which the IC50 came out at 0.00588 µM.
As for `OCc1cc(Cl)c(Cc2ncc(-c3ccsc3)s2)cc1[C@@H]1O[C@H](CO)[C@@H](O)[C@H](O)[C@H]1O`, the half-inhibitory concentration (IC50) was found to be 0.00223 µM.
For `C=CCOCc1cc(Cl)c(Cc2ncc(-c3ccoc3)s2)cc1[C@@H]1O[C@H](CO)[C@@H](O)[C@H](O)[C@H]1O`, the IC50 stood at 0.0387 µM.
With `C=CCOCc1cc(Cl)c(Cc2ncc(-c3cccs3)s2)cc1[C@@H]1O[C@H](CO)[C@@H](O)[C@H](O)[C@H]1O`, the IC50 worked out at 0.0162 µM.
As for `C=CCOCc1cc(Cl)c(Cc2ncc(-c3ccsc3)s2)cc1[C@@H]1O[C@H](CO)[C@@H](O)[C@H](O)[C@H]1O`, the figure is 0.01 µM; as for `OC[C@H]1O[C@@H](c2cc(Cc3ncc(-c4ccc(F)cc4)s3)c(Cl)cc2F)[C@H](O)[C@@H](O)[C@@H]1O`, 0.0274 µM; as for `OC[C@H]1O[C@@H](c2cc(Cc3ncc(-c4ccco4)s3)c(Cl)cc2Cl)[C@H](O)[C@@H](O)[C@@H]1O`, 0.00224 µM.

For the origin of these results see ChEMBL document CHEMBL1781928, “Thiazolylmethyl ortho-substituted phenyl glucoside library as novel C-aryl glucoside SGLT2 inhibitors” (Eur J Med Chem, 2011).
